Source: ChEMBL document CHEMBL4325909, “Synthesis and evaluation of chalcone analogues containing a 4-oxoquinazolin-2-yl group as potential anti-tumor agents” (Eur J Med Chem, 2019)

Key:
HCT-116 [1] = assay: Cytotoxicity against human HCT116 cells assessed as reduction in cell viability at 20 uM after 72 hrs by MTS assay relative to control; type: functional
Procedure, shortened: (§1)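 Cells grown in DMEM with 10% FBS at 37 °C, 5% CO2, exposed to 20 μM for 72 h. Proliferation read by MTS and inhibition expressed relative to vehicle. ≥50% inhibition counted as active. Triplicate wells, three independent experiments.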

HCT-116 [2] = assay: Cytotoxicity against human HCT116 cells assessed as reduction in cell viability after 72 hrs by MTS assay; type: functional, cell-based; details: HCT-116, 72 h
Procedure, shortened: (§2)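 Cells kept in DMEM with 10% FBS at 37 °C, 5% CO2. Proliferation read by MTS (CellTiter 96 AQueous One) 72 h after exposure across a concentration range. IC50 is the concentration giving 50% proliferation inhibition. Triplicate wells, three independent experiments, mean ± SD.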

MCF7 [3] = assay: Cytotoxicity against human MCF7 cells assessed as reduction in cell viability at 20 uM after 72 hrs by MTS assay relative to control; type: functional; procedure, shortened: as §1
MCF7 [4] = assay: Cytotoxicity against human MCF7 cells assessed as reduction in cell viability after 72 hrs by MTS assay; type: functional, cell-based; details: MCF7, 72 h; procedure, shortened: as §2
MDA-MB-231 = assay: Cytotoxicity against human MDA-MB-231 cells assessed as reduction in cell viability after 72 hrs by MTS assay; type: functional, cell-based; details: MDA-MB-231, 72 h
Procedure, shortened: (§3)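 MTS (CellTiter 96 AQueous One) proliferation read after 72 h of exposure across a concentration range. IC50 is the concentration giving 50% proliferation inhibition. Triplicate determinations in three independent experiments, mean ± SD.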

MCF-10A = assay: Cytotoxicity against human MCF10A cells assessed as reduction in cell viability after 72 hrs by MTS assay; type: cell-based; procedure, shortened: as §3
A549 = assay: Cytotoxicity against human A549 cells assessed as reduction in cell viability after 72 hrs by MTS assay; type: functional, cell-based; details: A549, 72 h; procedure, shortened: as §3
HeLa = assay: Cytotoxicity against human HeLa cells assessed as reduction in cell viability after 72 hrs by MTS assay; type: functional, cell-based; procedure, shortened: as §3
HT-29 = assay: Cytotoxicity against human HT-29 cells assessed as reduction in cell viability after 72 hrs by MTS assay; type: functional, cell-based; details: HT-29, 72 h; procedure, shortened: as §3

COc1cc(OC)c(C(=O)/C=C/c2nc3ccccc3c(=O)[nH]2)c(OC)c1
Activity (HCT-116 [1]): >=50%
IC50 (HCT-116 [2]): 5.57 µM
Activity (MCF7 [3]): >=50%
IC50 (MCF7 [4]): 5.02 µM

Cc1ccc(C(=O)/C=C/c2nc3ccccc3c(=O)[nH]2)c(C)c1
IC50 (MDA-MB-231): 15.3 µM
IC50 (MCF-10A): 5.47 µM
Activity (HCT-116 [1]): >=50%
IC50 (HCT-116 [2]): 4.77 µM
Activity (MCF7 [3]): >=50%
IC50 (A549): 13.3 µM
IC50 (HeLa): 9.55 µM
IC50 (HT-29): 12.5 µM
IC50 (MCF7 [4]): 4.5 µM

COc1ccc(C(=O)/C=C/c2nc3ccccc3c(=O)[nH]2)cc1
Activity (HCT-116 [1]): >=50%
IC50 (HCT-116 [2]): 10 µM
Activity (MCF7 [3]): >=50%
IC50 (MCF7 [4]): 10.2 µM

COc1cc(C(=O)/C=C/c2nc3ccccc3c(=O)[nH]2)ccc1O
Activity (HCT-116 [1]): >=50%
IC50 (HCT-116 [2]): 4.58 µM
Activity (MCF7 [3]): >=50%
IC50 (MCF7 [4]): 6.05 µM

O=C(/C=C/c1ccc([N+](=O)[O-])cc1)c1nc2ccccc2c(=O)[nH]1
Activity (HCT-116 [1]): >=50%
IC50 (HCT-116 [2]): 13.2 µM
Activity (MCF7 [3]): >=50%
IC50 (MCF7 [4]): > 20 µM

O=C(/C=C/c1nc2ccccc2c(=O)[nH]1)c1ccc(C(F)(F)F)cc1
Activity (HCT-116 [1]): < 50%
IC50 (HCT-116 [2]): > 20 µM
Activity (MCF7 [3]): < 50%
IC50 (MCF7 [4]): > 20 µM

O=C(/C=C/c1ccncc1)c1nc2ccccc2c(=O)[nH]1
Activity (HCT-116 [1]): >=50%
IC50 (HCT-116 [2]): > 20 µM
Activity (MCF7 [3]): < 50%
IC50 (MCF7 [4]): > 20 µM

N#Cc1ccc(/C=C/C(=O)c2nc3ccccc3c(=O)[nH]2)cc1
Activity (HCT-116 [1]): >=50%
IC50 (HCT-116 [2]): 19.8 µM
Activity (MCF7 [3]): >=50%
IC50 (MCF7 [4]): > 20 µM

COc1cccc(C(=O)/C=C/c2nc3ccccc3c(=O)[nH]2)c1
Activity (HCT-116 [1]): >=50%
IC50 (HCT-116 [2]): 12 µM
Activity (MCF7 [3]): >=50%
IC50 (MCF7 [4]): 12.9 µM

COc1cc(C(=O)/C=C/c2nc3ccccc3c(=O)[nH]2)cc(OC)c1OC
Activity (HCT-116 [1]): >=50%
IC50 (HCT-116 [2]): 12.8 µM
Activity (MCF7 [3]): >=50%
IC50 (MCF7 [4]): 13.9 µM

O=C(/C=C/c1cccs1)c1nc2ccccc2c(=O)[nH]1
Activity (HCT-116 [1]): >=50%
IC50 (HCT-116 [2]): > 20 µM
Activity (MCF7 [3]): >=50%
IC50 (MCF7 [4]): > 20 µM

O=C(/C=C/c1nc2ccccc2c(=O)[nH]1)c1ccc(Cl)c(Cl)c1
Activity (HCT-116 [1]): >=50%
IC50 (HCT-116 [2]): 17 µM
Activity (MCF7 [3]): >=50%
IC50 (MCF7 [4]): 8.21 µM

O=C(/C=C/c1ccc(F)cc1)c1nc2ccccc2c(=O)[nH]1
Activity (HCT-116 [1]): >=50%
IC50 (HCT-116 [2]): 15.2 µM
Activity (MCF7 [3]): >=50%
IC50 (MCF7 [4]): > 20 µM

O=c1[nH]cc(F)c(=O)[nH]1 [FLUOROURACIL]
IC50 (MDA-MB-231): > 20 µM
IC50 (MCF-10A): > 20 µM
IC50 (A549): 15 µM
IC50 (HeLa): > 20 µM
IC50 (HT-29): 9.99 µM

O=C(/C=C/c1ccccn1)c1nc2ccccc2c(=O)[nH]1
Activity (HCT-116 [1]): >=50%
IC50 (HCT-116 [2]): > 20 µM
Activity (MCF7 [3]): >=50%
IC50 (MCF7 [4]): > 20 µM

O=C(/C=C/c1ccccc1)c1nc2ccccc2c(=O)[nH]1
Activity (HCT-116 [1]): < 50%
IC50 (HCT-116 [2]): > 20 µM
Activity (MCF7 [3]): >=50%
IC50 (MCF7 [4]): > 20 µM

O=C(/C=C/c1nc2ccccc2c(=O)[nH]1)c1ccc(Cl)cc1
Activity (HCT-116 [1]): >=50%
IC50 (HCT-116 [2]): 6.1 µM
Activity (MCF7 [3]): >=50%
IC50 (MCF7 [4]): 6.09 µM

COc1ccccc1C(=O)/C=C/c1nc2ccccc2c(=O)[nH]1
IC50 (MDA-MB-231): 15.7 µM
IC50 (MCF-10A): 5.26 µM
Activity (HCT-116 [1]): >=50%
IC50 (HCT-116 [2]): 3.91 µM
Activity (MCF7 [3]): >=50%
IC50 (A549): 13.7 µM
IC50 (HeLa): 13.4 µM
IC50 (HT-29): 6.71 µM
IC50 (MCF7 [4]): 4.3 µM

COc1ccc(C(=O)/C=C/c2nc3ccccc3c(=O)[nH]2)c(OC)c1
IC50 (MDA-MB-231): 14.3 µM
IC50 (MCF-10A): 9.14 µM
Activity (HCT-116 [1]): >=50%
IC50 (HCT-116 [2]): 4.08 µM
Activity (MCF7 [3]): >=50%
IC50 (A549): 15.5 µM
IC50 (HeLa): 12.7 µM
IC50 (HT-29): 8.77 µM
IC50 (MCF7 [4]): 4.49 µM

COc1cccc(/C=C/C(=O)c2nc3ccccc3c(=O)[nH]2)c1
Activity (HCT-116 [1]): >=50%
IC50 (HCT-116 [2]): 14.7 µM
Activity (MCF7 [3]): >=50%
IC50 (MCF7 [4]): 15.5 µM

Cc1ccc(/C=C/C(=O)c2nc3ccccc3c(=O)[nH]2)cc1
Activity (HCT-116 [1]): >=50%
IC50 (HCT-116 [2]): > 20 µM
Activity (MCF7 [3]): < 50%
IC50 (MCF7 [4]): > 20 µM

COc1cc(/C=C/C(=O)c2nc3ccccc3c(=O)[nH]2)cc(OC)c1OC
Activity (HCT-116 [1]): >=50%
IC50 (HCT-116 [2]): > 20 µM
Activity (MCF7 [3]): < 50%
IC50 (MCF7 [4]): > 20 µM

O=C(/C=C/c1ccco1)c1nc2ccccc2c(=O)[nH]1
Activity (HCT-116 [1]): >=50%
IC50 (HCT-116 [2]): > 20 µM
Activity (MCF7 [3]): >=50%
IC50 (MCF7 [4]): > 20 µM

COc1ccc(/C=C/C(=O)c2nc3ccccc3c(=O)[nH]2)cc1OC
Activity (HCT-116 [1]): < 50%
IC50 (HCT-116 [2]): > 20 µM
Activity (MCF7 [3]): < 50%
IC50 (MCF7 [4]): > 20 µM

O=C(/C=C/c1nc2ccccc2c(=O)[nH]1)c1ccc(Br)cc1
IC50 (MDA-MB-231): 18.3 µM
IC50 (MCF-10A): 11.3 µM
Activity (HCT-116 [1]): >=50%
IC50 (HCT-116 [2]): 4.74 µM
Activity (MCF7 [3]): >=50%
IC50 (A549): 19.5 µM
IC50 (HeLa): 16.1 µM
IC50 (HT-29): > 20 µM
IC50 (MCF7 [4]): 3.75 µM

O=C(/C=C/c1nc2ccccc2c(=O)[nH]1)c1ccccc1
Activity (HCT-116 [1]): >=50%
IC50 (HCT-116 [2]): 5.47 µM
Activity (MCF7 [3]): >=50%
IC50 (MCF7 [4]): 4.09 µM

O=C(/C=C/c1cccnc1)c1nc2ccccc2c(=O)[nH]1
Activity (HCT-116 [1]): >=50%
IC50 (HCT-116 [2]): > 20 µM
Activity (MCF7 [3]): >=50%
IC50 (MCF7 [4]): > 20 µM

COc1cc(/C=C/C(=O)c2nc3ccccc3c(=O)[nH]2)cc(OC)c1
Activity (HCT-116 [1]): >=50%
IC50 (HCT-116 [2]): 15.8 µM
Activity (MCF7 [3]): >=50%
IC50 (MCF7 [4]): 16.8 µM

COc1ccccc1/C=C/C(=O)c1nc2ccccc2c(=O)[nH]1
Activity (HCT-116 [1]): < 50%
IC50 (HCT-116 [2]): > 20 µM
Activity (MCF7 [3]): >=50%
IC50 (MCF7 [4]): > 20 µM

O=C(/C=C/c1nc2ccccc2c(=O)[nH]1)c1ccc(F)cc1
Activity (HCT-116 [1]): < 50%
IC50 (HCT-116 [2]): > 20 µM
Activity (MCF7 [3]): < 50%
IC50 (MCF7 [4]): > 20 µM

O=C(/C=C/c1ccc(Br)cc1)c1nc2ccccc2c(=O)[nH]1
Activity (HCT-116 [1]): >=50%
IC50 (HCT-116 [2]): > 20 µM
Activity (MCF7 [3]): >=50%
IC50 (MCF7 [4]): > 20 µM

O=C(/C=C/c1nc2ccccc2c(=O)[nH]1)c1ccc(O)cc1
IC50 (MDA-MB-231): 16.5 µM
IC50 (MCF-10A): 6.12 µM
Activity (HCT-116 [1]): >=50%
IC50 (HCT-116 [2]): 4.11 µM
Activity (MCF7 [3]): >=50%
IC50 (A549): 15.1 µM
IC50 (HeLa): 9.44 µM
IC50 (HT-29): 10.7 µM
IC50 (MCF7 [4]): 4.92 µM

Nc1ccc(C(=O)/C=C/c2nc3ccccc3c(=O)[nH]2)cc1
Activity (HCT-116 [1]): < 50%
IC50 (HCT-116 [2]): > 20 µM
Activity (MCF7 [3]): < 50%
IC50 (MCF7 [4]): > 20 µM

Cc1ccc(C(=O)/C=C/c2nc3ccccc3c(=O)[nH]2)cc1
Activity (HCT-116 [1]): >=50%
IC50 (HCT-116 [2]): 5.75 µM
Activity (MCF7 [3]): >=50%
IC50 (MCF7 [4]): 9.44 µM

O=C(/C=C/c1ccc(Cl)cc1)c1nc2ccccc2c(=O)[nH]1
Activity (HCT-116 [1]): >=50%
IC50 (HCT-116 [2]): 15.6 µM
Activity (MCF7 [3]): >=50%
IC50 (MCF7 [4]): > 20 µM

COc1ccc(/C=C/C(=O)c2nc3ccccc3c(=O)[nH]2)c(OC)c1
Activity (HCT-116 [1]): < 50%
IC50 (HCT-116 [2]): > 20 µM
Activity (MCF7 [3]): < 50%
IC50 (MCF7 [4]): > 20 µM

Cc1ccccc1C(=O)/C=C/c1nc2ccccc2c(=O)[nH]1
IC50 (MDA-MB-231): 10.5 µM
IC50 (MCF-10A): 6.19 µM
Activity (HCT-116 [1]): >=50%
IC50 (HCT-116 [2]): 4.14 µM
Activity (MCF7 [3]): >=50%
IC50 (A549): 13.3 µM
IC50 (HeLa): 10.4 µM
IC50 (HT-29): 6.45 µM
IC50 (MCF7 [4]): 4.2 µM

COc1ccc(/C=C/C(=O)c2nc3ccccc3c(=O)[nH]2)cc1
Activity (HCT-116 [1]): < 50%
IC50 (HCT-116 [2]): > 20 µM
Activity (MCF7 [3]): < 50%
IC50 (MCF7 [4]): > 20 µM
